Assay results reported in ChEMBL document CHEMBL3352437, “Novel 3,5-bis(arylidene)-4-oxo-1-piperidinyl dimers: structure-activity relationships and potent antileukemic and antilymphoma cytotoxicity” (Eur J Med Chem, 2014).

Columns and labels:
CCRF-CEM [1] = assay: Antiproliferative activity against human CEM cells after 72 hrs by coulter counting analysis; format: functional, cell-based
Summary of the method: (§1)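 Cells exposed to a range of concentrations in RPMI 1640 at 37°C for 72 h. Surviving cells counted by Coulter counter. IC50 taken from concentration-response curves, mean ± SD of at least three independent experiments.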

HeLa = assay: Antiproliferative activity against human HeLa cells after 72 hrs by coulter counting analysis; format: functional, cell-based; summary of the method: as §1
L1210 = assay: Antiproliferative activity against mouse L1210 cells after 72 hrs by coulter counting analysis; format: functional, cell-based; settings: L1210, 72 h
[2] = Antiproliferative activity against human Molt4/C8 cells after 72 hrs by coulter counting analysis; format: functional, cell-based; settings: MOLT-4, 72 h; summary of the method: as §1
HCC 2998 = assay: Cytotoxicity against human HCC2998 cells assessed as inhibition of tumor growth after 24 hrs; format: functional, cell-based; settings: HCC 2998, 24 h
[3] = Cytotoxicity against human NCI60 cells assessed as inhibition of tumor growth after 24 hrs; format: functional, cell-based; settings: NCI60, 24 h
COLO 205 = assay: Cytotoxicity against human COLO205 cells assessed as inhibition of tumor growth after 24 hrs; format: functional, cell-based; settings: COLO 205, 24 h
K562 = assay: Antileukemic activity against human K562 cells assessed as inhibition of tumor growth after 24 hrs; format: functional, cell-based; settings: K562, 24 h
KM12 = assay: Cytotoxicity against human KM12 cells assessed as inhibition of tumor growth after 24 hrs; format: functional, cell-based; settings: KM12, 24 h
[4] = Antileukemic activity against human RPMI8226 cells assessed as inhibition of tumor growth after 24 hrs; format: functional, cell-based; settings: rpmi-8226
HL-60(TB) = assay: Antileukemic activity against human HL-60(TB) cells assessed as inhibition of tumor growth after 24 hrs; format: functional, cell-based; settings: HL-60, 24 h
SW-620 = assay: Cytotoxicity against human SW620 cells assessed as inhibition of tumor growth after 24 hrs; format: functional, cell-based; settings: SW-620, 24 h
[5] = Cytotoxicity against human HCT15 cells assessed as inhibition of tumor growth after 24 hrs; format: functional, cell-based; settings: HCT-15, 24 h
SR = assay: Antileukemic activity against human SR cells assessed as inhibition of tumor growth after 24 hrs; format: functional, cell-based
LAPC4 = assay: Cytotoxicity against human LAPC4 cells assessed as dead cells at 1 uM after 24 hrs; format: functional
Summary of the method: (§2)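 Dienones added as DMSO solutions to cells in RPMI medium and incubated 24 h at 37°C. Cytotoxicity was scored as cell-membrane disruption by propidium iodide staining and expressed as percentage of dead cells, averaged over three independent experiments.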

BJAB = assay: Cytotoxicity against human BJAB cells assessed as dead cells at 1 uM after 24 hrs; format: functional; summary of the method: as §2
Raji = assay: Cytotoxicity against human Raji cells assessed as dead cells at 1 uM after 24 hrs; format: functional; summary of the method: as §2
Ramos = assay: Cytotoxicity against human Ramos cells assessed as dead cells at 1 uM after 24 hrs; format: functional; summary of the method: as §2
[6] = Cytotoxicity against human NALM6 cells assessed as dead cells at 1 uM after 24 hrs; format: functional, NALM-6; summary of the method: as §2
EL4 = assay: Cytotoxicity against mouse EL4 cells assessed as dead cells at 1 uM after 24 hrs; format: functional; summary of the method: as §2
[7] = Cytotoxicity against human MDA231 cells assessed as dead cells at 1 uM after 24 hrs; format: functional, MDA-MB-231; summary of the method: as §2
[8] = Cytotoxicity against human MCF10A cells assessed as dead cells at 1 uM after 24 hrs; format: cell-based; settings: mcf-10a
Summary of the method: (§3)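 Compounds added from DMSO solutions to cells in medium (RPMI; DMEM for Hs-27 fibroblasts) and incubated 24 h at 37°C. Membrane disruption scored by propidium iodide uptake. Result is percentage of dead cells, average of three independent experiments.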

MCF7 = assay: Cytotoxicity against human MCF7 cells assessed as dead cells at 1 uM after 24 hrs; format: functional; summary of the method: as §2
DU-145 = assay: Cytotoxicity against human DU145 cells assessed as dead cells at 1 uM after 24 hrs; format: functional; summary of the method: as §2
[9] = Cytotoxicity against human HuT-102 cells assessed as dead cells at 1 uM after 24 hrs; format: functional; summary of the method: as §2
[10] = Cytotoxicity against human 22Rvl cells assessed as dead cells at 1 uM after 24 hrs; format: functional; summary of the method: as §2
[11] = Cytotoxicity against human MOLT3 cells assessed as dead cells at 1 uM after 24 hrs; format: functional, MOLT-3; summary of the method: as §2
HS27 = assay: Cytotoxicity against human HS27 cells assessed as dead cells at 1 uM after 24 hrs; format: cell-based; settings: hs27, 24 h; summary of the method: as §3
YT = assay: Cytotoxicity against human YT cells assessed as dead cells at 1 uM after 24 hrs; format: functional; summary of the method: as §2
HCC70 = assay: Cytotoxicity against human HCC70 cells assessed as dead cells at 1 uM after 24 hrs; format: functional; summary of the method: as §2
CCRF-CEM [12] = assay: Cytotoxicity against human CEM cells assessed as dead cells at 1 uM after 24 hrs; format: functional; summary of the method: as §2
Jurkat = assay: Cytotoxicity against human Jurkat cells assessed as dead cells at 1 uM after 24 hrs; format: functional; summary of the method: as §2
[13] = Cytotoxicity against human SupT1 cells assessed as dead cells at 1 uM after 24 hrs; format: functional, SUP-T1; summary of the method: as §2

O=C1/C(=C\c2ccc(Cl)c(Cl)c2)CN(C(=O)CC(=O)N2C/C(=C\c3ccc(Cl)c(Cl)c3)C(=O)/C(=C/c3ccc(Cl)c(Cl)c3)C2)C/C1=C\c1ccc(Cl)c(Cl)c1
IC50 (CCRF-CEM [1]): 49900 nM | IC50 (HeLa): 39800 nM | IC50 (L1210): 30400 nM | IC50 [2]: 23500 nM

O=C1/C(=C\c2ccccc2)CN(C(=O)CC(=O)N2C/C(=C\c3ccccc3)C(=O)/C(=C/c3ccccc3)C2)C/C1=C\c1ccccc1
IC50 (HCC 2998): 170 nM | IC50 [3]: 240 nM | IC50 (CCRF-CEM [1]): 201 nM | IC50 (COLO 205): 160 nM | IC50 (HeLa): 910 nM | IC50 (L1210): 1230 nM | IC50 (K562): 50 nM | IC50 (KM12): 130 nM | IC50 [4]: 130 nM | IC50 [2]: 73 nM | IC50 (HL-60(TB)): 290 nM | IC50 (SW-620): 50 nM | IC50 [5]: 170 nM | IC50 (SR): 30 nM

Cc1ccc(/C=C2\CN(C(=O)C(=O)N3C/C(=C\c4ccc(C)cc4)C(=O)/C(=C/c4ccc(C)cc4)C3)C/C(=C\c3ccc(C)cc3)C2=O)cc1
Activity (LAPC4): 2.4% | Activity (BJAB): 41.5% | Activity (Raji): 41.5% | Activity (Ramos): 84.4% | IC50 (CCRF-CEM [1]): 7720 nM | Activity [6]: 59.5% | Activity (EL4): 43.5% | Activity [7]: 9.3% | IC50 (HeLa): 3790 nM | IC50 (L1210): 9090 nM | Activity [8]: 9.3% | Activity (MCF7): 0% | Activity (DU-145): 26% | Activity [9]: 13.9% | Activity [10]: 16.2% | Activity [11]: 0.8% | Activity (HS27): 12% | IC50 [2]: 1660 nM | Activity (YT): 20.1% | Activity (HCC70): 11.9% | Activity (CCRF-CEM [12]): 68.4% | Activity (Jurkat): 80.7% | Activity [13]: 18.8%

O=C1/C(=C/c2ccccc2)CN(C(=O)C(=O)N2C/C(=C\c3ccccc3)C(=O)/C(=C/c3ccccc3)C2)C/C1=C\c1ccccc1
IC50 [3]: 310 nM | IC50 (CCRF-CEM [1]): 750 nM | IC50 (HeLa): 1000 nM | IC50 (L1210): 4460 nM | IC50 [4]: 30 nM | IC50 [2]: 462 nM | IC50 [5]: 300 nM | IC50 (SR): 20 nM

O=C1/C(=C\c2ccccc2)CN(CCCN2C/C(=C\c3ccccc3)C(=O)/C(=C/c3ccccc3)C2)C/C1=C\c1ccccc1
Activity (LAPC4): 5.7% | IC50 (HCC 2998): 180 nM | Activity (BJAB): 39.4% | Activity (Raji): 31.9% | IC50 [3]: 190 nM | Activity (Ramos): 82.1% | IC50 (CCRF-CEM [1]): 2520 nM | Activity [6]: 49.2% | IC50 (COLO 205): 190 nM | Activity (EL4): 65.3% | Activity [7]: 20.1% | IC50 (HeLa): 5540 nM | IC50 (L1210): 2980 nM | Activity [8]: 19.4% | Activity (MCF7): 43.5% | IC50 (K562): 40 nM | Activity [9]: 10% | Activity [10]: 1.7% | Activity [11]: 27.4% | Activity (HS27): 2.9% | IC50 (KM12): 160 nM | IC50 [4]: 40 nM | IC50 [2]: 1450 nM | Activity (YT): 6.6% | Activity (HCC70): 4.3% | IC50 (HL-60(TB)): 250 nM | IC50 (SW-620): 60 nM | Activity (CCRF-CEM [12]): 64.5% | IC50 [5]: 200 nM | Activity (Jurkat): 76.3% | IC50 (SR): 40 nM | Activity [13]: 21.2%

N[C@@H](Cc1ccc(N(CCCl)CCCl)cc1)C(=O)O [MELPHALAN]
IC50 (HCC 2998): 52500 nM | IC50 [3]: 19100 nM | IC50 (CCRF-CEM [1]): 1440 nM | IC50 (COLO 205): 32400 nM | IC50 (HeLa): 1700 nM | IC50 (L1210): 4850 nM | IC50 (K562): 195000 nM | IC50 (KM12): 57500 nM | IC50 [4]: 28200 nM | IC50 [2]: 2810 nM | IC50 (HL-60(TB)): 380 nM | IC50 (SW-620): 26900 nM | IC50 (SR): 3240 nM

O=C1/C(=C\c2ccc(F)cc2)CN(C(=O)CC(=O)N2C/C(=C\c3ccc(F)cc3)C(=O)/C(=C/c3ccc(F)cc3)C2)C/C1=C\c1ccc(F)cc1
Activity (LAPC4): 11.1% | Activity (BJAB): 61.2% | Activity (Raji): 35.3% | Activity (Ramos): 78.6% | IC50 (CCRF-CEM [1]): 2750 nM | Activity [6]: 51.9% | Activity (EL4): 47.7% | Activity [7]: 0.4% | IC50 (HeLa): 5610 nM | IC50 (L1210): 11000 nM | Activity [8]: 7% | Activity (MCF7): 0.2% | Activity (DU-145): 38.4% | Activity [9]: 58.5% | Activity [10]: 18.8% | Activity [11]: 2.6% | Activity (HS27): 0.3% | IC50 [2]: 1580 nM | Activity (YT): 19.2% | Activity (HCC70): 3.1% | Activity (CCRF-CEM [12]): 92.4% | Activity (Jurkat): 87.1% | Activity [13]: 24.9%
